High-throughput results from PubChem BioAssay.
Shown are actives, neighbours in structure and some others; about 2% of the full set was active somewhere.
XiGFP reactiv – activators of inactive X chromosome reactivation, primary screen, imaging, XiGFP fibroblasts, GFP high-content imaging, set 2; 360,000 compounds, 0.055% hits; XiGFP mouse fibroblasts, % GFP-positive cells imaging, 3 d; cells co-treated with 5-aza-dC sensitizer; scaled so ellipticine positive control = 100%; AID 743238, 2013; activation, % at 7.58 µM;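 active = mean normalized replicate activation at least 10% and every replicate at or above 10%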;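 note: 0% = median of on-plate neutral control wells and 100% = ellipticine 6 µM median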
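Schedule: 3 d treatment, 15 min room-temperature fixation; system: 68-5-11 XiGFP fibroblast line; buffer or medium: DMEM plus 5-aza-dC sensitizer; control set: ellipticine 6 µM positive control; compound: one concentration, pinned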
sPLA2-III inh – human group III sPLA2 inhibitors, primary screen, biochemical, QFRET, BODIPY PC-A2 liposome substrate. QFRET BODIPY PC-A2 liposome hydrolysis, fluorescence. inhibition, % at 12.2 µM. 370,000 compounds, 0.56% hits. AID 743126, 2013;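 active = inhibition above mean plus 3 SD of compounds lying within the high and low control bounds, cut at about 19% in these data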;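 note: 0% = median of test compound wells and 100% = no enzyme DMSO wells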
ARNT TACC3 PPI – disruptors of ARNT/TACC3 protein interaction, primary screen, biochemical, AlphaScreen, single concentration; AlphaScreen His-ARNT PAS-B/GST-TACC3 binding, luminescence; TACC3 fragment carries E629A point mutation; AID 623870, 2012; Transforming acidic coiled-coil-containing protein 3 (Homo sapiens), Q9Y6A5; 390,000 compounds, 0.66% hits; inhibition, % at 9.99 µM;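 active = mean inhibition of replicates at least 50% and at least half of replicates each reaching 50%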;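 note: 0% = complete ARNT plus TACC3 wells and 100% = ARNT alone without TACC3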
SR-BI uptake up – activators of SR-BI mediated DiI-HDL uptake, primary screen, ldlA[mSR-BI] CHO cells, DiI fluorescence; 3 h; 100 = double the neutral-control signal; activation, % at 12.5 µM; 320,000 compounds, 0.096% hits;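 active = mean replicate activation of at least 60% and every replicate at or above 60%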;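 note: 0% = median plate neutral-control signal and 100% = twice that signal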
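Assay system: LDL receptor-deficient CHO ldlA cells overexpressing murine SR-BI / Medium: BSA-supplemented, HEPES-buffered Ham's F12, pH 7.4 / Probe or stimulus: DiI-labelled HDL at 10 µg/mL final / Timing: compound with DiI-HDL co-incubation, 3 h at 37 °C / Technique: bottom-read cell fluorescence after medium removal, ex 550/em 595 nm / Measure: HDL uptake via cellular fluorescence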
NSD2 HMT inh – NSD2 histone methyltransferase inhibitors, primary screen, biochemical, AlphaScreen, single concentration, set 2; NSD2 peptide methylation, 120 min; Histone-lysine N-methyltransferase NSD2 (Homo sapiens), O96028; inhibition, % at 12.5 µM; 310,000 compounds, 0.54% hits; in the data active = inhibition above about 50%
Target sequence (O96028 whole entry, looked up): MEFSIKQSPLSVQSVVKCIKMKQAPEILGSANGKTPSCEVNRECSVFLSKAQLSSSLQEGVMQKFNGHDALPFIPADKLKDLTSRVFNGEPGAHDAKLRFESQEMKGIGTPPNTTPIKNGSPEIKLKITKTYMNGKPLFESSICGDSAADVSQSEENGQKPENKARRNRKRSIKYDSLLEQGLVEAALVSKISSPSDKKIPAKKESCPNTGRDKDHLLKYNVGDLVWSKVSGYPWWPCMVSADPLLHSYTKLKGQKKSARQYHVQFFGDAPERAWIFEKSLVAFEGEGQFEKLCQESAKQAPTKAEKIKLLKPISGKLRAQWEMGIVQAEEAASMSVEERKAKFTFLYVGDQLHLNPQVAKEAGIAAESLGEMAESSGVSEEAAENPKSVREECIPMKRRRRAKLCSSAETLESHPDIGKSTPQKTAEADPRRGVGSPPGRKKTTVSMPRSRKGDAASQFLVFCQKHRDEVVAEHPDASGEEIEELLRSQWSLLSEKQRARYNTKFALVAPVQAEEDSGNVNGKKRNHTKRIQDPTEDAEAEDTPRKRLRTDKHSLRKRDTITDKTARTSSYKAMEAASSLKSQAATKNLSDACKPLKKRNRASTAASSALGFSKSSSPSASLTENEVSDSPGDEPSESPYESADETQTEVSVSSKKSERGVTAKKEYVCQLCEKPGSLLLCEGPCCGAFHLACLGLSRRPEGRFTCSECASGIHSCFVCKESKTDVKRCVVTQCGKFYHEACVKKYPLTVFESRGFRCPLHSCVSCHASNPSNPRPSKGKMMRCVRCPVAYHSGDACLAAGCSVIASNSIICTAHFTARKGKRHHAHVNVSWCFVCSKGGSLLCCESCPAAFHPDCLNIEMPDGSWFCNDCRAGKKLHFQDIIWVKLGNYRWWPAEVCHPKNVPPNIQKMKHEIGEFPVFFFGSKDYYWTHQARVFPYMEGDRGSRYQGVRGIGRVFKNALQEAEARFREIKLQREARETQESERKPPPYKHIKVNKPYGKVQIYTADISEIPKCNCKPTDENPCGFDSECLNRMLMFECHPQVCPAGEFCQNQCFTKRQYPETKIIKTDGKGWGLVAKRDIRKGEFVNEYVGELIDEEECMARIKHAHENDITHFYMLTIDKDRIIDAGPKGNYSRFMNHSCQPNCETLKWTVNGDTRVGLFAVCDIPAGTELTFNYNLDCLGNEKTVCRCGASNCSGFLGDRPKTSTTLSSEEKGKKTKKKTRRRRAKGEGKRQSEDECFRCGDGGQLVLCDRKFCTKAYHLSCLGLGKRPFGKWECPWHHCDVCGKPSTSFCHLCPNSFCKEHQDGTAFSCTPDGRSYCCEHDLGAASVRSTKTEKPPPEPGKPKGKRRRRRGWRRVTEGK
SR-BI DiI inh – inhibitors of SR-BI mediated HDL lipid uptake, primary screen, ldlA[mSR-BI] cells, fluorescence, single point. Scavenger receptor class B member 1 (Mus musculus), Q61009. ldlA[mSR-BI] CHO cells, DiI-HDL uptake fluorescence, 3 h. inhibition, % at 12.5 µM. 320,000 compounds, 0.96% hits. AID 488896, 2010;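 active = mean replicate inhibition of at least 70% and a set share of replicates each scoring 70 or more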;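 note: 0% = median of neutral control wells and 100% = median of positive control wells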
Starred values were filed as active, the others as inactive; / = no result shown; + = active, no number.

SMILES | XiGFP reactiv | sPLA2-III inh | ARNT TACC3 PPI | SR-BI uptake up | NSD2 HMT inh | SR-BI DiI inh
COc1ccc(-c2nc3ccc(C(=O)NCC(OC)OC)cc3nc2-c2ccc(OC)c(OC)c2)cc1OC | 0.0 | 9.6 | -7.8 | -75.5 | -4.4 | 75.5*
COC(=O)NC(=C(Cl)Cl)S(=O)(=O)c1ccccc1 | / | 2.5 | -2.6 | 73.3* | 4.5 | -73.3
CCN(CC)c1ccc2c(-c3ccc(S(=O)(=O)O)cc3S(=O)(=O)[O-])c3ccc(=[N+](CC)CC)cc-3oc2c1 | / | / | 1.9 | 23.0 | 61.3* | -23.0
COC(=O)[C@H]1[C@H](CO)[C@H]2Cn3c(cccc3=O)[C@H]2N1CC1CCCC1 | -0.1 | / | / | / | / | /
COc1ccccc1Nc1ccc2c(O)cc(S(=O)(=O)O)cc2c1 | 0.0 | 1.9 | + | -11.7 | 109.9* | 11.7
Nc1nc2c(ncn2-c2ccccc2)c(=O)[nH]1 | 0.0 | -1.1 | 46.1* | 17.6 | -0.3 | -17.6
CC(C)c1ccc2c(c1)CCC1C(C)(CN)CCCC21C (centres undefined) | -0.1 | 18.7 | 0.7 | 6.9 | / | -6.9
CN1C(=O)C[C@@](C#N)(C(=O)NCc2ccccc2)[C@H]1c1ccccc1 | / | -1.2 | / | / | / | /
Cc1cccc(S(=O)(=O)N2CC[C@@H]3[C@H](CO)N(C)c4ccc(C#Cc5ccc(F)cc5)cc4[C@@H]32)c1 | / | / | 48.0* | / | / | /
CC(C)NC(=O)Nc1cccc2c1O[C@@H](CN(C)C(=O)Nc1ccc(C(F)(F)F)cc1)[C@@H](C)CN([C@@H](C)CO)C2=O | -0.9 | / | 7.8 | / | / | /
C/C(=N\NC(=O)c1cc2ccccc2cc1O)c1ccc(C)o1 | 0.0 | 0.2 | -3.8 | -17.7 | 1.9 | 17.7
COc1ccc(S(=O)(=O)N(C)C[C@@H]2Oc3ccc(NS(=O)(=O)c4ccc(F)cc4)cc3CC(=O)N([C@H](C)CO)C[C@H]2C)cc1 | 4.6 | / | / | / | / | /
CN(C)c1ccc(/C=N/N(CCC(=O)NC(C)(C)C)C2=NS(=O)(=O)c3ccccc32)cc1 | 0.0 | 0.0 | -2.7 | 16.3 | -3.8 | -16.3
Cc1cccc(C(=O)Nc2cc(NC(=O)c3cccs3)ccc2C)c1 | 0.0 | -6.9 | 4.1 | -74.4 | -2.6 | 74.4*
CCOc1ccc(C(=O)COC(=O)c2cc([N+](=O)[O-])ccc2N2CCOCC2)cc1 | 0.2 | -0.3 | 7.3 | -79.3 | 2.5 | 79.3*
Cc1ccc(NC2=Nc3ccccc3N3C2=Nc2c(c(C)nn2-c2ccccc2)C3c2ccc(O)c(O)c2)cc1 (centres undefined) | / | -27.3 | -2.8 | -119.3 | -3.0 | 119.3*
Cc1cc(Br)c(OCc2ccc(C(=O)N/N=C/c3ccc[nH]3)cc2)c(Br)c1 | -0.1 | 6.7 | -1.5 | -91.4 | -2.6 | 91.4*
Cc1cc(N/N=C/c2ccc(O)cc2O)nc(-c2ccccc2O)n1 | / | / | -6.6 | -113.7 | 0.4 | 113.8*
Cc1cc(-c2ccccc2)nc(N/N=C/c2ccc(O)cc2)n1 | 0.1 | -19.2 | 8.0 | -78.7 | / | 78.7*
C/C(=N\NC(=O)c1ccc(Cl)cc1)c1ccccn1 | 0.4 | -2.5 | 81.6* | -1.4 | 30.9 | 1.4
Cc1nc(Cl)cc(N/N=C/c2ccc(O)cc2O)n1 | 0.0 | -10.2 | 27.0* | 0.2 | -2.0 | -0.2
CNS(=O)(=O)c1ccc(N=Cc2c(C)[nH]n(-c3ccc(C)cc3C)c2=O)cc1 | 0.0 | 9.0 | 4.3 | 3.6 | -0.8 | -3.6
O=C(CSc1cccc2cccnc12)Nc1ccccc1F | 0.8 | -8.3 | 58.5* | 15.7 | 9.5 | -15.7
O=C1C(=Cc2cccc(Cl)c2)Cc2ccccc21 | -0.1 | 4.2 | / | / | -3.0 | /
O=C(Oc1c(CN2CCOCC2)cc(Cl)c2cccnc12)c1ccccc1F | 0.5 | -1.0 | 65.5* | -1.2 | 1.6 | 1.2
SMILES | XiGFP reactiv | sPLA2-III inh | ARNT TACC3 PPI | SR-BI uptake up | NSD2 HMT inh | SR-BI DiI inh
COc1ccc(N2C(=O)/C(=C/c3ccc([N+](=O)[O-])cc3)C=C2c2ccccc2)cc1 | / | 1.6 | -3.3 | -96.4 | 3.0 | 96.4*
CC1C(c2ccccc2)=[N+]([O-])C2(CCCCC2)N1O (centres undefined) | / | -1.3 | -9.3 | 12.6 | 0.0 | -12.6
COc1cc(C(=O)NCCC(C)C)c([N+](=O)[O-])cc1OC | / | -1.8 | -8.8 | -82.2 | -1.4 | 82.2*
O=C(O)c1ccc(-c2ccc(/C=C3\NC(=O)N(Cc4ccc(Cl)cc4)C3=O)o2)cc1Cl | 0.0 | -6.2 | / | 16.4 | 128.9* | -16.4
Cc1onc(-c2c(Cl)cccc2Cl)c1C(=O)NCc1ccccn1 | / | 3.6 | -5.2 | 25.2 | 0.7 | -25.2
Cc1ccc(S(=O)(=O)N2CCOCC2)cc1C(=O)OCC(=O)N1CCc2ccccc2C1 | / | -6.0 | 13.8 | -76.2 | -0.3 | 76.2*
Cc1cccc(C(=O)NNC(=O)C23CC4CC(CC(C4)C2)C3)c1O | 0.3 | -8.7 | -3.4 | -100.5 | -3.2 | 100.5*
Cc1cc(NC(=O)Nc2cccc(Cl)c2)n(-c2ccccc2)n1 | 0.5 | 4.8 | 5.3 | -18.7 | -0.7 | 18.7
O=c1onc(-c2ccccc2)n1-c1cc(Cl)cc(Cl)c1 | 0.0 | 10.5 | / | / | -1.2 | /
Cc1ccc2[nH]c(=O)c(CN(CC3CCCO3)C(=O)c3cccs3)cc2c1 (centres undefined) | 0.9 | 4.1 | -13.6 | / | 2.2 | /
Cc1ccc(C)c(C(=O)COC(=O)c2cc([N+](=O)[O-])ccc2N2CCOCC2)c1 | 0.0 | -2.0 | 3.7 | -72.6 | 3.2 | 72.6*
CN(C(=O)CSc1nnc(COc2ccccc2F)n1N)C1CCCCC1 | 0.0 | 3.3 | -3.0 | 15.3 | -0.4 | -15.3
CCn1nc([N+](=O)[O-])c(C(C#N)c2nc3cc(C(F)(F)F)ccc3s2)c(Cl)c1=O (centres undefined) | / | -34.0 | 27.9 | -1.3 | 53.5* | 1.3
S=C(NCc1ccccn1)Nc1cccc(Cl)c1 | / | 4.5 | 1.2 | 3.3 | -1.0 | -3.3
O=C(CSc1cccc2cccnc12)OCC(=O)c1ccccc1 | / | -30.3 | 52.7* | 3.7 | -4.6 | -3.7
Cc1cc2nc3c(=O)[nH]c(=S)[nH]c3nc2cc1NC(=O)C(F)(F)F | 0.4 | -22.5 | 70.3* | 17.4 | / | -17.4
Cc1noc(C)c1S(=O)(=O)Nc1cccc2c1O[C@@H](CN(C)Cc1ccc(Oc3ccccc3)cc1)[C@@H](C)CN([C@@H](C)CO)C2=O | 0.1 | / | / | / | / | /
COc1ccc(-c2nnn(CC(=O)NC(=O)NC3CCCCC3)n2)cc1OC | 0.0 | -3.0 | / | -9.1 | -0.6 | 9.1
